# Measured values collected from several papers.
# Lines come from different studies, so protocols differ.
# Target: Calcium/calmodulin-dependent protein kinase type 1 (CAMK1, Homo sapiens, UniProt Q14012)
SMILES,observed,mode,method,tested at,endpoint,result
Cc1noc([C@H]2C[C@@H](c3ccc(C(F)(F)F)cc3)CN(C(=O)N3CCS(=O)(=O)C3)C2)n1,cell-free assay,,competition with immobilised ligand,1 µM,remaining binding,100%
COc1cc2c(Nc3ccc(Br)cc3F)ncnc2cc1OCC1CCN(C)CC1,cell-free assay,,,0.5 µM,remaining signal,81.6%
CC(C)(C)C(=O)c1sc(NC2CCCCC2)nc1N,enzyme activity,inhibitor,,10 µM,remaining activity,109%
CNC(=O)c1cc(Oc2ccc(NC(=O)Nc3ccc(Cl)c(C(F)(F)F)c3)cc2)ccn1,enzyme activity,inhibitor,,0.3 µM,inhibition,-6%
CCc1ccccc1C(=O)Nc1n[nH]c2c(C)c(F)c(C3C(C#N)=C(C)N(C)C(C)=C3C#N)cc12,cell-free assay,,competition with immobilised ligand,1 µM,remaining binding,76%
Cc1ccc(C(=O)Nc2ccc(CN3CCN(C)CC3)c(C(F)(F)F)c2)cc1C#Cc1cnc2cccnn12,enzyme activity,,,23.5 nM,remaining activity,74%
Nc1nc(NC2CCCCC2)sc1C(=O)c1ccccc1,enzyme activity,inhibitor,,10 µM,remaining activity,86%
COc1cccc2c(NCc3ccccc3)nc(-n3c(N)nc4ccccc43)nc12,target engagement in cells,inhibitor,chemoproteomics,20 mM,inhibition,-2.1%
COc1cc(-c2cc(-c3ccc(N4CCNCC4)cc3)cnc2C)cc(OC)c1OC,enzyme activity,inhibitor,,1 µM,inhibition,1%
CS(=O)(=O)N1CCCC(NC(=O)[C@H](CCC2CCCCC2)NC(=O)c2ccc(CNc3ncnc4c3nnn4-c3ccccc3)cc2)C1 (some centres unmarked),cell-free assay,,competition with immobilised ligand,0.1 µM,remaining binding,96%
CC(C)(O)[C@H]1CC[C@H](Nc2ccc3ncc(-c4cccc(C(F)(F)F)c4)n3n2)CC1,enzyme activity,inhibitor,,1 µM,remaining activity,100%
Cc1ccc(Nc2nccc(N(C)c3ccc4c(C)n(C)nc4c3)n2)cc1S(N)(=O)=O,enzyme activity,inhibitor,,0.3 µM,inhibition,13%
Nc1c(C(=O)NCc2ccc(C(=O)NCCCC3CCCCC3)cc2)cnn1-c1ccccc1,cell-free assay,,competition with immobilised ligand,0.1 µM,remaining binding,100%
Cc1sc(C(=O)NC2COC2)cc1-n1cc(NC(=O)Nc2c(F)cccc2Cl)cn1,enzyme activity,inhibitor,,10 µM,remaining activity,115%
CCN(CC)CCNC(=O)c1c(C)[nH]c(/C=C2\C(=O)Nc3ccc(F)cc32)c1C,enzyme activity,inhibitor,,10 µM,inhibition,87%
COc1cc(Nc2cnc(C#N)c(O[C@H](C)CN(C)C)n2)ncc1-c1cnn(C)c1,enzyme activity,inhibitor,radiometric,10 µM,remaining activity,95%
O=C(Nc1cnc(Oc2ccc(F)cc2)nc1)N1CCc2ncccc2[C@@H]1c1ccc(F)cc1,cell-free assay,,competition with immobilised ligand,1 µM,remaining binding,73%
C=CC(=O)Nc1cc(Nc2nccc(Nc3cc(Cl)c(F)cc3C(C)(C)O)n2)c(OC)cc1N1CC[C@@H](N(C)C)C1,enzyme activity,inhibitor,,1 µM,inhibition,2%
CN1CC(Oc2cnc(C#N)cc2-c2ccn3nc(NC(=O)C4CC4)cc3c2)C1,enzyme activity,inhibitor,,1 µM,inhibition,1%
O=C(NS(=O)(=O)c1ccc(NCC2CCOCC2)c([N+](=O)[O-])c1)c1ccc(N2CCN(Cc3ccc(C(F)(F)F)cc3-c3ccc(Cl)cc3)CC2)cc1Oc1cnc2[nH]ccc2c1,cell-free assay,,competition with immobilised ligand,1 µM,remaining binding,100%
Cn1c(=O)n(-c2ccc(C(C)(C)C#N)cc2)c2c3cc(-c4cnc5ccccc5c4)ccc3ncc21,enzyme activity,inhibitor,,10 µM,remaining activity,100%
O=C1NC(=O)c2cc(Nc3ccc(F)cc3)c(Nc3ccc(F)cc3)cc21,cell-free assay,,,0.5 µM,remaining signal,104%
CCCOc1ccc([C@@H]2[C@@H](C(=O)O)[C@H](c3ccc4c(c3)OCO4)CN2CC(=O)Nc2c(CC)cccc2CC)cc1,cell-free assay,,competition with immobilised ligand,1 µM,remaining binding,100%
FC(F)c1nc2ccccc2n1-c1nc(N2CCOCC2)nc(N2CCOCC2)n1,enzyme activity,inhibitor,,10 µM,remaining activity,114%
COc1cc2ncnc(Nc3ccc(F)c(Cl)c3)c2cc1OCCCN1CCOCC1,cell-free assay,,,0.5 µM,remaining signal,102%
Nc1ncnc2occ(-c3ccc(NC(=O)Nc4cc(C(F)(F)F)ccc4F)cc3)c12,cell-free assay,,,20 µM,remaining signal,5.5%
CC/C(=N\NC(=O)NCc1cccc(O)c1)c1ccc(O)c(C)c1O,enzyme activity,inhibitor,,0.1 µM,inhibition,-2.3%
O=C(O)[C@@H]1[C@@H](Cn2nnc3ccccc3c2=O)CC[C@H]1C(=O)c1ccc(OCCC2CCOCC2)cc1,cell-free assay,,competition with immobilised ligand,1 µM,remaining binding,92%
O=C(Nc1cnn(-c2csc(C(=O)NC3COC3)c2)c1)Nc1c(F)cccc1Cl,enzyme activity,inhibitor,,5 µM,remaining activity,98%
